Results of several laboratories.
Each line is one published result; the experiments were not run side by side.
Target: Tyrosine-protein kinase Fer (FER, Homo sapiens, UniProt P16591)

| SMILES | test | setting | endpoint | value |
| --- | --- | --- | --- | --- |
| CN(C)C(=O)Cn1cc(-c2nc(C3(c4ccc(-c5cnc(N)nc5)cc4)CC3)no2)cn1 | cell-free assay, competition with immobilised ligand | 1 µM | remaining binding | 79% |
| O=c1cc(-c2cccc3c2Sc2ccccc2S3)oc(N2CCOCC2)c1 | enzyme activity, inhibitor | 0.5 µM | remaining activity | 103% |
| CCCS(=O)(=O)Nc1ccc(F)c(C(=O)c2c[nH]c3ncc(-c4ccc(Cl)cc4)cc23)c1F | enzyme activity, inhibitor | 1 µM | inhibition | < 10% |
| C[C@@H]1CCN(C(=O)CC#N)C[C@@H]1N(C)c1ncnc2[nH]ccc12 | cell-free assay | 0.5 µM | remaining signal | 104% |
| C[C@H](c1ccc(F)cc1)N(Cc1cccc(C(=O)O)c1)C(=O)c1cnc2ccccc2c1 | cell-free assay, competition with immobilised ligand | 1 µM | remaining binding | 100% |
| Cc1ccc(Nc2nccc(N(C)c3ccc4c(C)n(C)nc4c3)n2)cc1S(N)(=O)=O | enzyme activity, inhibitor | 0.3 µM | inhibition | -24% |
| COc1cc2ncnc(Nc3ccc(Oc4ccccc4)c(C)c3C)c2cc1OC | enzyme activity, inhibitor | 1 µM | inhibition | 18% |
| C=CC(=O)Nc1cc(Nc2nccc(Nc3cc(Cl)c(F)cc3C(C)(C)O)n2)c(OC)cc1N1CC[C@@H](N(C)C)C1 | enzyme activity, inhibitor | 1 µM | inhibition | 8% |
| COc1cc(Nc2c(C#N)cnc3cc(OCCCN4CCN(C)CC4)c(OC)cc23)c(Cl)cc1Cl | cell-free assay | 0.5 µM | remaining signal | 54.6% |
| CNC(=O)c1cc(Oc2ccc(NC(=O)Nc3ccc(Cl)c(C(F)(F)F)c3)cc2)ccn1 | enzyme activity, inhibitor | 10 µM | inhibition | -30% |
| CC(=O)N1CCC(c2ccc(C(=O)NC3=NCCN3)cc2C(F)(F)F)CC1 | cell-free assay, competition with immobilised ligand | 1 µM | remaining binding | 93% |
| COc1cc2nccc(Oc3ccc(NC(=O)c4c5n(n(-c6ccc(F)cc6)c4=O)CCCC5)cc3)c2cc1OC | enzyme activity, inhibitor | 0.1 µM | inhibition | -14% |
| CCCCN(CCCC)C(=O)CN1C[C@H](c2cc(OC)c3c(c2)OCO3)[C@@H](C(=O)O)[C@@H]1CC(C)(C)CCC | cell-free assay, competition with immobilised ligand | 1 µM | remaining binding | 100% |
| COc1cc2nccc(Oc3ccc(NC(=S)NC(=O)c4ccccc4C)cc3)c2cc1OC | enzyme activity, inhibitor | 0.5 µM | remaining activity | 58.2% |
| Nc1ncnc2occ(-c3ccc(NC(=O)Nc4cc(C(F)(F)F)ccc4F)cc3)c12 | cell-free assay | 20 µM | remaining signal | 9% |
| O=C(Nc1cnn(-c2csc(C(=O)NC3COC3)c2)c1)Nc1ccccc1Cl | enzyme activity, inhibitor | 5 µM | remaining activity | 101% |

| SMILES | test | setting | endpoint | value |
| --- | --- | --- | --- | --- |
| Cc1c[nH]c2nccc(Oc3c(F)cc(Nc4cc(Cl)nc(N)n4)cc3F)c12 | cell-free assay, competition with immobilised ligand | 0.1 µM | remaining binding | 100% |
| CCN(CC)CCNC(=O)c1c(C)[nH]c(/C=C2\C(=O)Nc3ccc(F)cc32)c1C | enzyme activity, inhibitor | 10 µM | inhibition | 55% |
| CCOCCn1cc(C(=O)Nc2ccc(-n3nc(-c4cccnc4)cc3C(F)(F)F)cn2)ccc1=O | cell-free assay, competition with immobilised ligand | 1 µM | remaining binding | 100% |
| COc1ccc(C(=O)Nc2sc3c(c2C(N)=O)CCCC3)cc1OC | enzyme activity, inhibitor | 0.5 µM | remaining activity | 89.8% |
| CC(C)(C)c1nc2c(s1)c1nc(N)ncc1c1ccc(NS(=O)(=O)c3c(F)cccc3F)c(F)c12 | enzyme activity, inhibitor, radiometric | 1 µM | remaining activity | 111% |
| CCN(CC)c1ccc(C2=NNC(=O)CC2C)cc1[N+](=O)[O-] (stereo not shown) | enzyme activity, inhibitor | 10 µM | remaining activity | 119% |
| CC/C(=N\NC(=O)NCc1cccc(O)c1)c1ccc(O)c(C)c1O | enzyme activity, inhibitor | 0.1 µM | inhibition | -2.3% |
| COc1cccc(CNC(=O)c2nc3scc(COCc4ccc(C(=O)O)cc4)c3c(=O)[nH]2)c1 | cell-free assay, competition with immobilised ligand | 1 µM | remaining binding | 100% |
| Cc1cnc(NC2CCOCC2)nc1-n1cnc(C(=O)NC(CN)c2cc(F)cc(Cl)c2)c1 (stereo not shown) | enzyme activity, inhibitor, radiometric | 1 µM | remaining activity | 104% |
| C[S+]([O-])c1ccc(-c2nc(-c3ccncc3)c(-c3ccc(F)cc3)[nH]2)cc1 (stereo not shown) | cell-free assay | 0.5 µM | remaining signal | 95% |
| CC(C)(O)[C@H]1CC[C@H](Nc2ccc3ncc(-c4cccc(C(F)(F)F)c4)n3n2)CC1 | enzyme activity, inhibitor | 1 µM | remaining activity | 77.1% |
| COc1cc2ncnc(Nc3ccc(F)c(Cl)c3)c2cc1OCCCN1CCOCC1 | cell-free assay | 0.5 µM | remaining signal | 94.1% |
| Cc1ccc(C(=O)NCc2ccsc2)cc1C#Cc1cn(C(C)C)c2ncnc(N)c12 | enzyme activity, inhibitor | 1 µM | activity vs control | 92% |
| O=C1NC(=O)c2cc(Nc3ccc(F)cc3)c(Nc3ccc(F)cc3)cc21 | cell-free assay | 0.5 µM | remaining signal | 96.4% |
| C[C@@H]1CN(c2cc(-c3n[nH]c4ccc(OC5(C)CC5)cc34)ncn2)C[C@H](C)O1 | cell-free assay, competition with immobilised ligand | 0.1 µM | remaining binding | 86% |
